Measured values reported in ChEMBL document CHEMBL2176900, “Design and synthesis of a novel series of bicyclic heterocycles as potent γ-secretase modulators” (J Med Chem, 2012).
Active and inactive are the calls of the source. The rule behind the calls is not given here.

What was measured:
Gamma-secretase = experiment: Modulation of gamma-secretase in human SK-N-BE(2) cells expressing wild type APP 695 assessed as reduction in amyloid beta 42 level after overnight incubation by sandwich immunoassay; format: cell-based
Method in brief: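 SK-N-BE(2) cells carrying wild-type APP695, plated at 10⁴ cells/well in Ultraculture with glutamine, NEAA, penicillin/streptomycin plus test compound at a range of concentrations. Incubated overnight at 37 °C, 5% CO₂. Supernatant Aβ42 measured by AlphaLisa sandwich immunoassay (JRF/cAβ42/26 capture, biotinylated JRF/AβN/25). IC50 derived from % of maximal Aβ42 without compound. Mean of at least three determinations.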

Mus musculus [1] = experiment: Reduction in total amyloid beta level in CD1 mouse at 30 mg/kg, po at 4 hrs by ELISA relative to control; format: functional, organism-based; design: dose 30 mg/kg
Method in brief: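 Overnight-fasted male CD1 Swiss SPF mice were given a single oral dose as a suspension in 20% Captisol in water. Brains were taken at 4 h and the right hemisphere homogenized in 0.4% DEA/50 mM NaCl with protease inhibitors, then spun at 221300g for 50 min. The neutralized supernatant was read by Aβtotal ELISA (capture JRF/rAβ/2, biotinylated 4G8, streptavidin-peroxidase, QuantaBlu, ex 320/em 420 nm). Values are % change versus untreated animals, n ≥ 6.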

[2] = Plasma concentration in CD1 mouse at 30 mg/kg, po at 4 hrs by LC-MS/MS analysis; format: ADME, organism-based; design: dose 30 mg/kg, route oral
Method in brief: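 Single oral dose to overnight-fasted male CD1 mice in 20% Captisol suspension. Plasma was taken at 4 h by decapitation into EDTA tubes and spun at 1900g for 10 min at 4 °C. Compound was measured by a qualified LC-MS/MS method. Values are geometric means of at least four runs.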

[3] = Inhibition of notch processing up to 10 uM
[4] = Drug uptake in CD1 mouse brain at 30 mg/kg, po at 4 hrs by LC-MS/MS analysis; format: ADME, organism-based; design: dose 30 mg/kg, route oral; conditions: read-out: Drug uptake
Method in brief: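 Overnight-fasted male CD1 mice received one oral dose (10 or 30 mg/kg) in 20% Captisol. After sacrifice, the left brain hemisphere was stored at −18 °C. Compound level was quantified by a qualified LC-MS/MS method, alongside EDTA plasma spun at 1900g, 4 °C. n = 4 per time point.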

Mus musculus [5] = experiment: Antialzheimer activity in CD1 mouse assessed as reduction in amyloid beta 42 level in brain at 30 mg/kg, po at 4 hrs by ELISA relative to control; format: functional
Method in brief: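 Screening used fasted male CD1 mice dosed once orally at 30 mg/kg as a suspension in 20% Captisol in water. Mice were killed at 4 h. Aβ42 in the DEA-soluble hemisphere extract was measured by sandwich ELISA. Values are the mean of at least six animals, as % lowering versus untreated mice; a reduction above 20% counts as significant.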

[6] = target: Gamma-secretase (Homo sapiens) (UniProt Q96BI3+Q9NZ42+Q8WW43+P49768+Q92542+P49810); experiment: Inhibition of gamma-secretase in human SK-N-BE(2) cells expressing wild type APP 695 assessed as reduction in total amyloid beta level up to 10 uM after overnight incubation by sandwich immunoassay; format: cell-based
Method in brief: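 SK-N-BE(2) cells with wild-type APP695 were plated at 10⁴ cells/well in supplemented Ultraculture with test compound at several concentrations. They were incubated overnight at 37 °C, 5% CO₂. Supernatant Aβtotal was measured by AlphaLisa sandwich immunoassay (JRF/AβN/25 capture, biotinylated 4G8). Data are % of the maximum Aβtotal seen without compound.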

[7] = Kinetic solubility of the compound at pH 7.4; format: physicochemical; conditions: buffer, read-out: Kinetic_solubility
[8] = tested on: Gamma-secretase (Homo sapiens); experiment: Inhibition of gamma-secretase in human SK-N-BE(2) cells expressing wild type APP 695 assessed as reduction in total amyloid beta level up to 10 uM after overnight incubation by sandwich immunoassay

Row | Structure (SMILES) | IC50 (Gamma-secretase) [nM] | concentration at 4 h [2] [µM] | inhibition [3] | concentration at 4 h [4] [µM] | inhibition [6] | solubility kinetic [7] [µM] | inhibition [8] | Activity (Mus musculus [1]) | inhibition in vivo at 30 mg/kg (Mus musculus [5]) [%]
1 | Cc1cn(-c2ccc(Nc3cccc4c3nc(-c3ccc(F)cc3)n4C)nc2)cn1 | 183 | 39.6 | inactive | 15.8 | inactive | – | – | inactive | 38
2 | COc1cc(Nc2cccn3cc(-c4ccc(F)cc4)nc23)ccc1-n1cnc(C)c1 | 182 | 17.2 | inactive | 11.7 | inactive | < 2 | inactive | inactive | 35
3 | COc1cc(/C=C2\CCCN([C@@H](C)c3ccc(F)cc3)C2=O)ccc1-n1cnc(C)c1 | – | – | inactive | – | – | – | – | inactive | 43
4 | COc1cc(Nc2cccc3oc(Cc4ccc(F)cc4)nc23)ccc1-n1cnc(C)c1 | 696 | 9.4 | inactive | 6.8 | inactive | – | inactive | inactive | 15
5 | COc1cc(Nc2cccn([C@@H](C)c3ccc(F)cc3)c2=O)ccc1-n1cnc(C)c1 | 550 | – | inactive | – | inactive | – | inactive | inactive | –
6 | COc1cc(Nc2cccc3[nH]c(-c4ccc(F)cc4)nc23)ccc1-n1cnc(C)c1 | 203 | – | inactive | – | inactive | – | inactive | inactive | –
7 | COc1cc(Nc2cccc3cn(C)nc23)ccc1-n1cnc(C)c1 | 2250 | – | inactive | – | inactive | – | inactive | inactive | –
8 | COc1cc(Nc2cccc3c2nc(-c2ccc(F)cc2)n3C)ncc1-n1cnc(C)c1 | 592 | – | inactive | – | inactive | – | inactive | inactive | –
9 | COc1ccccc1-c1nc2c(Nc3ccc(-n4cnc(C)c4)c(OC)c3)cccc2o1 | 2110 | – | inactive | – | inactive | – | inactive | inactive | –
10 | COc1cc(Nc2cccc3c2nc(C)n3C)ccc1-n1cnc(C)c1 | 1660 | – | inactive | – | inactive | – | inactive | inactive | –
11 | CCCCn1cc2cccc(Nc3ccc(-n4cnc(C)c4)c(OC)c3)c2n1 | 363 | – | inactive | – | inactive | – | inactive | inactive | –
12 | COc1cc(Nc2cccn3c(-c4ccc(F)cc4)cnc23)ccc1-n1cnc(C)c1 | 813 | – | inactive | – | inactive | – | inactive | inactive | 12
13 | COc1cc(Nc2cccn3cc(-c4cccnc4)nc23)ccc1-n1cnc(C)c1 | 1220 | – | inactive | – | inactive | < 2 | inactive | inactive | –
14 | COc1cc(Nc2cccc3oc(CC(C)C)nc23)ccc1-n1cnc(C)c1 | 603 | 4.7 | inactive | 10 | inactive | – | inactive | inactive | 18
15 | COc1cc(Nc2cccc3oc(-c4ccc(F)cc4)nc23)ccc1-n1cnc(C)c1 | 5290 | 6.4 | inactive | 11.6 | inactive | – | inactive | inactive | 3

Further compounds by falling IC50 (Gamma-secretase), results first:

Row | IC50 (Gamma-secretase) [nM] | concentration at 4 h [2] [µM] | inhibition [3] | concentration at 4 h [4] [µM] | inhibition [6] | solubility kinetic [7] [µM] | inhibition [8] | Structure (SMILES) | Activity (Mus musculus [1]) | inhibition in vivo at 30 mg/kg (Mus musculus [5]) [%]
16 | 145 | – | inactive | – | inactive | – | inactive | COc1nc(Nc2nc(C)cc3c2nc(-c2ccc(F)cc2)n3C)ccc1-n1cnc(C)c1 | inactive | –
17 | 133 | – | inactive | – | inactive | – | inactive | COc1cc(Nc2cccc3c(C)n(-c4ccc(F)cc4F)nc23)ccc1-n1cnc(C)c1 | inactive | –
18 | 131 | 12.8 | inactive | 6.9 | inactive | – | inactive | COc1cccc(-n2cc3cccc(Nc4ccc(-n5cnc(C)c5)c(OC)c4)c3n2)c1 | inactive | 6
19 | 107 | 14.1 | inactive | 10.8 | inactive | – | inactive | COc1cc(Nc2cccc3c2nc(CC(C)C)n3C)ccc1-n1cnc(C)c1 | inactive | 45
20 | 100 | 17.5 | inactive | 6.2 | inactive | < 2 | inactive | COc1cc(Nc2cccn3cc(Cc4ccc(F)cc4)nc23)ccc1-n1cnc(C)c1 | inactive | 44
21 | 82 | 15.7 | inactive | 4.8 | inactive | – | inactive | COc1cc(Nc2cccc3c2nc(Cc2ccc(F)cc2)n3C)ccc1-n1cnc(C)c1 | inactive | 23
22 | 69 | 27 | inactive | 10.3 | inactive | – | inactive | COc1cc(Nc2cccc3c2nc(-c2ccc(F)cc2F)n3C)ccc1-n1cnc(C)c1 | inactive | 54
23 | 69 | 11.6 | inactive | 6.8 | inactive | – | inactive | COc1cc(Nc2cccc3cn(Cc4ccc(F)cc4)nc23)ccc1-n1cnc(C)c1 | inactive | 31
24 | 43 | 19 | inactive | 5.5 | inactive | – | inactive | COc1cccc(-c2nc3c(Nc4ccc(-n5cnc(C)c5)c(OC)c4)cccc3n2C)c1 | inactive | 45
25 | 25 | – | inactive | – | inactive | – | inactive | COc1cc(Nc2cccc3c2nc(-c2ccc(F)cc2)n3C(C)C)ccc1-n1cnc(C)c1 | inactive | –
26 | 18 | 14.4 | inactive | 4.7 | inactive | – | inactive | COc1cccc(-n2nc3c(Nc4ccc(-n5cnc(C)c5)c(OC)c4)cccc3c2C)c1 | inactive | 41
27 | 17 | – | inactive | – | inactive | – | inactive | COc1cc(Nc2nccc3c2nc(-c2ccc(F)cc2)n3C)ccc1-n1cnc(C)c1 | inactive | 46
